Assay results reported in ChEMBL document CHEMBL1212766, “Dose escalation study of the safety, tolerability, and pharmacokinetics of nemonoxacin (TG-873870), a novel potent broad-spectrum nonfluorinated quinolone, in healthy volunteers” (Antimicrob Agents Chemother, 2010).
Values after ≈ are worked out from the molar mass of the structure shown.

Key:
[1] = Renal clearance in healthy human at 125 mg, po administered as single dose; settings: in vivo, read-out: CL_renal (converted)
Homo sapiens [2] = experiment: Toxicity in healthy human assessed as occurrence of abdominal pain at 25 […], po; assay type: organism-based, Abdomen; design: route oral; settings: in vivo
Outline: (§1)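 Double-blind, placebo-controlled single ascending oral dose; two placebo and six active subjects per cohort. Adverse events were recorded throughout the dosing period and at follow-up, with confinement to 96 h after dosing. Results are reported as number and percentage of subjects with the event (n/N × 100).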

Streptococcus pneumoniae [3] = experiment: Antimicrobial activity against ciprofloxacin-resistant Streptococcus pneumoniae; assay type: functional
Homo sapiens [4] = experiment: Toxicity in healthy human assessed as occurrence of contact dermatitis at 1000 […], po; assay type: organism-based; design: route oral; settings: in vivo
Outline: as §1

Staphylococcus aureus = experiment: Ratio of fAUC to MIC90 for methicillin-sensitive Staphylococcus aureus; assay type: functional
Outline: (§2)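 Fasted healthy adults got a single oral 500 mg dose with 240 ml water. Plasma was sampled predose to 96 h and assayed by LC-MS/MS (5–5,000 ng/ml). Cmax was read from individual profiles, and AUC0-∞ came from linear trapezoid plus extrapolation. Free fraction was measured by ultrafiltration (30,000 MWCO) of 0.5 and 6 h plasma. Free exposure was divided by the isolate MIC90.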

Homo sapiens [5] = experiment: Clearance in healthy human at 25 […], po administered as single dose; assay type: ADME, organism-based; design: route oral; settings: in vivo
Outline: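 Randomized, double-blind, placebo-controlled single ascending oral dose in fasted healthy subjects (six on drug per cohort, with 240 ml water). Plasma sampled predose through 96 h and assayed by validated LC-MS/MS over 5–5,000 ng/ml. Oral clearance (CL_o) came from noncompartmental analysis, with AUC_0-∞ from linear trapezoids plus C_last/λz. Values are means (SD).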

[6] = Tmax in healthy human at 50 mg, po administered as single dose; settings: in vivo
Streptococcus pneumoniae [7] = experiment: Ratio of fCmax to MIC90 for Streptococcus pneumoniae; assay type: functional
Outline: as §2

Homo sapiens [8] = experiment: Toxicity in healthy human assessed as occurrence of ear pain at 50 […], po; assay type: organism-based; design: route oral; settings: in vivo
[9] = Terminal phase elimination half-life in healthy human at 250 […], po administered single dose; assay type: ADME, organism-based; design: route oral; settings: in vivo
Outline: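 After one fasted oral dose (six healthy subjects per cohort), plasma was sampled from 0.5 to 96 h and assayed by LC-MS/MS (LLOQ 5 ng/ml). λz came from least-squares regression on at least the last three log-concentration points, and t1/2 = 0.693/λz. Values are means (SD).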

Homo sapiens [10] = experiment: Toxicity in healthy human assessed as occurrence of ear pain at 250 […], po; assay type: organism-based; design: route oral; settings: in vivo
Homo sapiens [11] = experiment: Toxicity in healthy human assessed as occurrence of pruritus at 500 […], po; assay type: organism-based; design: route oral; settings: in vivo
Homo sapiens [12] = experiment: Toxicity in healthy human assessed as occurrence of oral hypoesthesia at 500 […], po; assay type: organism-based; design: route oral; settings: in vivo

COc1c(N2C[C@@H](C)C[C@H](N)C2)ccc2c(=O)c(C(=O)O)cn(C3CC3)c12 [NEMONOXACIN]
CL renal [1]: 1.33 mL/min/kg | Activity (Homo sapiens [2]): 0% | MIC90 (Streptococcus pneumoniae [3]): 0.12 µg/mL (≈ 0.323 µM) | Activity (Homo sapiens [4]): 0% | Ratio (Staphylococcus aureus): 227 | CL (Homo sapiens [5]): 5 mL/min/kg | Tmax [6]: 1.08 h | Ratio (Streptococcus pneumoniae [7]): 191 | Activity (Homo sapiens [8]): 0% | half-life [9]: 10.9 h | Activity (Homo sapiens [10]): 0% | Activity (Homo sapiens [11]): 0% | Activity (Homo sapiens [12]): 0%
